Experiment [1] addresses T1, Translocator protein (Rattus norvegicus, UniProt P16257). Put plainly: (§1) Displacement of [3H]-PK 11195 from rat peripheral (mitochondrial) benzodiazepine receptor. The method in brief:
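Male CD rat (~150 g) cerebral cortex membranes washed in 50 mM phosphate-buffered saline, pH 7.4. 10 mg wet tissue incubated 120 min at 4 °C with 1 nM [3H]PK 11195 and 8–12 drug concentrations. Nonspecific binding defined with 1 μM PK 11195. Filtration, scintillation counting. IC50 by nonlinear curve fitting; triplicate points.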
A general note: In a radioligand displacement assay an active substance lowers the binding of a labelled ligand.

In experiment [2] the target is T1, Translocator protein. The experiment is described as §1. The source holds these as a separate data set.

Each structure is given as a SMILES string.

T1 sequence (P16257 whole entry, looked up): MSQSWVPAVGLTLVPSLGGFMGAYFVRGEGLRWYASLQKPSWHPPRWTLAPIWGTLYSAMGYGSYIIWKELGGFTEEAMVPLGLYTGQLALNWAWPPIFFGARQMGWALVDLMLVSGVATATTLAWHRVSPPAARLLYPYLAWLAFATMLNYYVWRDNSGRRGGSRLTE

Usually IC50 stands for the point on the concentration scale where inhibition reaches its midpoint. A low value points to greater potency in that assay. As for `COc1ccc(C2C(=O)c3cccn3-c3ccccc3[S+]2[O-])cc1` (stereo not given), in experiment [1], the half-maximal inhibitory concentration (IC50) is 22900 nM. Still for that read-out and setting: the same measure for `COc1ccc(C2=C(OC(=O)N(C)C)c3cccn3-c3cc(C(F)(F)F)ccc3S2)cc1`: 295 nM. Consider `CS(=O)(=O)OC1=C(c2ccccc2)Sc2ccccc2-n2cccc21`, for which the IC50 in experiment [1] is 57.5 nM. Same read-out and setting: with `CC(=O)OC1=C(c2ccccc2)Sc2c(Cl)cccc2-n2cccc21` the figure was 7.59 nM.

With `COc1ccc(C2=C(OC(=O)N(C)C)c3cccn3-c3ccccc3S2)cc1`, the IC50 in experiment [1] was 9.12 nM. With `CCCCCC(=O)OC1=C(c2ccccc2)Sc2ccccc2-n2cccc21`, the IC50 in experiment [1] was 23.4 nM.

Consider `CC(=O)OC1=C(c2ccc(F)cc2)Sc2ccccc2-n2cccc21`, for which the concentration for half-maximal inhibition (IC50) in experiment [2] is 28 nM; in experiment [1], 28.2 nM. With `CN(C)C(=O)OC1=C(c2ccccc2)Sc2ccccc2-n2cccc21`, the IC50 in experiment [1] is 9.12 nM. Same read-out and setting: the same measure for `CCCC(=O)OC1=C(c2ccccc2)Sc2ccccc2-n2cccc21`: 21.4 nM.

`COc1ccc(C2=C(OC(=O)N(C)C)c3cccn3-c3cc(Cl)ccc3S2)cc1`: the IC50 in experiment [1] was 166 nM.

As to `CC(=O)OC1=C(c2ccccc2)Sc2cc(C)ccc2-n2cccc21`, the IC50 in experiment [2] and in experiment [1] was 112 nM each time. As for `CN(C)C(=O)OC1=C(c2ccccc2F)Sc2ccccc2-n2cccc21`, the IC50 in experiment [2] was 31 nM; in experiment [1] it was 30.9 nM. The compound `COc1ccc(C2=C(OC(=O)c3ccncc3)c3cccn3-c3ccccc3S2)cc1` showed a concentration for half-maximal inhibition (IC50) in experiment [1] of 100000 nM. For the compound `CC(=O)OC1=C(c2ccccc2F)Sc2ccccc2-n2cccc21`, the concentration for half-maximal inhibition (IC50) in experiment [2] and in experiment [1] was 38 nM in each case. In the case of `CC(=O)OC1=C(c2ccccc2)Sc2ccc(C)cc2-n2cccc21`, the half-inhibitory concentration (IC50) was 675 nM in experiment [2] and 676 nM in experiment [1]. In the case of `CCC(=O)OC1=C(c2ccccc2)Sc2ccccc2-n2cccc21`, the concentration for half-maximal inhibition (IC50) in experiment [1] is 66.1 nM. Still for that read-out and setting: with `CC(=O)OC1=C(c2ccccc2)Sc2ccccc2-n2cccc21` the figure was 19.5 nM; with `COc1ccc(C2=C(OC(C)=O)c3cccn3-c3cccc(Cl)c3S2)cc1`, 20.4 nM. Consider `CC(=O)OC1=C(c2ccc(Cl)cc2)Sc2ccccc2-n2cccc21`, for which the IC50 was 30 nM in experiment [2] and 30.2 nM in experiment [1].

`CCC(=O)OC1=C(c2ccc(OC)cc2)Sc2ccccc2-n2cccc21`: in experiment [1], the concentration for half-maximal inhibition (IC50) is 29.5 nM. This lies in the double-digit nanomolar range.

As for `CN(C)C(=O)OC1=C(c2ccccc2)Sc2c(Cl)cccc2-n2cccc21`, the IC50 was 4 nM in experiment [2] and 3.98 nM in experiment [1]. For the compound `O=C1c2cccn2-c2ccccc2S(=O)(=O)C1c1ccccc1` (stereo not given), in experiment [1], the 50% inhibitory concentration (IC50) was 100000 nM. In turn, `COc1ccc(C2=C(OC(=O)c3cc(OC)c(OC)c(OC)c3)c3cccn3-c3cc(C(F)(F)F)ccc3S2)cc1` showed a 50% inhibitory concentration (IC50) in experiment [1] of 100000 nM. Same read-out and setting: the same measure for `COc1ccc(C2=C(OC(=O)c3cc(OC)c(OC)c(OC)c3)c3cccn3-c3ccccc3S2)cc1`: 100000 nM. Still for that read-out and setting: the same measure for `COc1ccc(C2=C(OC(=O)c3cc(OC)c(OC)c(OC)c3)c3cccn3-c3cc(Cl)ccc3S2)cc1`: 100000 nM. The compound `CCCC(=O)OC1=C(c2ccc(OC)cc2)Sc2ccccc2-n2cccc21` gave a 50% inhibitory concentration (IC50) in experiment [1] of 27.5 nM. On the same count and under the same terms, the same measure for `COc1ccc(C2=C(OC(=O)c3cccnc3)c3cccn3-c3ccccc3S2)cc1`: 100000 nM; for `COc1ccc(C2=C(OC(C)=O)c3cccn3-c3ccccc3S2(=O)=O)cc1`: 631 nM.

The values are drawn from ChEMBL document CHEMBL1127419, “A comparative molecular field analysis model for 6-arylpyrrolo[2,1-d] [1,5]benzothiazepines binding selectively to the mitochondrial benzodiazepine receptor” (J Med Chem, 1994).
